Experimental data as given in ChEMBL document CHEMBL3588833 (ACS Med Chem Lett, 2015).
The source made the active and inactive calls.

Legend:
[1] = target: T1, Sodium channel protein type 10 subunit alpha (Homo sapiens, UniProt Q9Y5Y9); assay: Inhibition of human Nav1.8 expressed in HEK293 cells assessed as reduction in blue fluorescent signal by VSP-FRET assay; assay type: cell-based
Method in brief: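 hNav1.8 stably expressed in an in-house HEK293 line; membrane-potential VSP-FRET read-out; IC50 from at least three tests on three separate assay runs.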

[2] = target: T2, Sodium channel protein type 2 subunit alpha (Homo sapiens, UniProt Q99250); assay: Inhibition of human Nav1.2 expressed in SHSY5Y cells assessed as reduction in blue fluorescent signal by VSP-FRET assay; assay type: cell-based, SH-SY5Y
[3] = Half life in rat at 2 mg/kg, iv; assay type: ADME, organism-based; conditions: in vivo
[4] = Half life in rat at 5 mg/kg, po; assay type: ADME, organism-based; conditions: in vivo
[5] = Tmax in rat at 5 mg/kg, po; assay type: ADME, organism-based; conditions: in vivo
[6] = Plasma clearance in rat at 2 mg/kg, iv; assay type: ADME, organism-based
[7] = Plasma clearance in rat at 5 mg/kg, po; assay type: ADME, organism-based
[8] = Volume of distribution in rat at 2 mg/kg, iv; assay type: ADME, organism-based; conditions: in vivo
[9] = Oral bioavailability in rat at 5 mg/kg; assay type: ADME, organism-based; conditions: in vivo
[10] = target: T1, Sodium channel protein type 10 subunit alpha; assay: Inhibition of human Nav1.8/beta1 expressed in HEK293 cells by manual patch clamp electrophysiology; assay type: cell-based
Method in brief: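 Recombinantly expressed human Nav1.8 with β1 subunit, recorded by manual whole-cell patch clamp electrophysiology. Inhibition was measured at the channel's V0.5 of inactivation, and IC50 values were derived from these recordings, with the number of determinations (n) reported per compound.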

[11] = target: Sodium channel protein type 1 subunit alpha (Homo sapiens, UniProt P35498); assay: Inhibition of human Nav1.1 expressed in HEK293 cells by IonWorks Quattro selectivity assay; assay type: cell-based
[12] = target: T2, Sodium channel protein type 2 subunit alpha; assay: Inhibition of human Nav1.2 expressed in HEK293 cells by IonWorks Quattro selectivity assay; assay type: cell-based
[13] = target: Sodium channel protein type 5 subunit alpha (Homo sapiens, UniProt Q14524); assay: Inhibition of human Nav1.5 expressed in HEK293 cells by IonWorks Quattro selectivity assay; assay type: cell-based
[14] = Intrinsic clearance in rat liver microsomes; assay type: ADME; conditions: read-out: CLH
[15] = Intrinsic clearance in human liver microsomes; assay type: ADME; conditions: read-out: CLH
[16] = Inhibition of Voltage gated sodium channel-mediated TTX-r current in rat DRG neurons by manual patch clamp electrophysiology; conditions: DRG neuron
[17] = Inhibition of Voltage gated sodium channel-mediated TTX-R current in human DRG neurons by manual patch clamp electrophysiology; conditions: DRG neuron
[18] = system: Rattus norvegicus; assay: Antallodynic effect in Sprague-Dawley rat spinal nerve injury-induced neuropathic pain model at 10 or 30 mg/kg; assay type: functional, organism-based
[19] = target: Voltage-gated inwardly rectifying potassium channel KCNH2 (Homo sapiens, UniProt Q12809)
Sequence of Voltage-gated inwardly rectifying potassium channel KCNH2 (Q12809 whole entry): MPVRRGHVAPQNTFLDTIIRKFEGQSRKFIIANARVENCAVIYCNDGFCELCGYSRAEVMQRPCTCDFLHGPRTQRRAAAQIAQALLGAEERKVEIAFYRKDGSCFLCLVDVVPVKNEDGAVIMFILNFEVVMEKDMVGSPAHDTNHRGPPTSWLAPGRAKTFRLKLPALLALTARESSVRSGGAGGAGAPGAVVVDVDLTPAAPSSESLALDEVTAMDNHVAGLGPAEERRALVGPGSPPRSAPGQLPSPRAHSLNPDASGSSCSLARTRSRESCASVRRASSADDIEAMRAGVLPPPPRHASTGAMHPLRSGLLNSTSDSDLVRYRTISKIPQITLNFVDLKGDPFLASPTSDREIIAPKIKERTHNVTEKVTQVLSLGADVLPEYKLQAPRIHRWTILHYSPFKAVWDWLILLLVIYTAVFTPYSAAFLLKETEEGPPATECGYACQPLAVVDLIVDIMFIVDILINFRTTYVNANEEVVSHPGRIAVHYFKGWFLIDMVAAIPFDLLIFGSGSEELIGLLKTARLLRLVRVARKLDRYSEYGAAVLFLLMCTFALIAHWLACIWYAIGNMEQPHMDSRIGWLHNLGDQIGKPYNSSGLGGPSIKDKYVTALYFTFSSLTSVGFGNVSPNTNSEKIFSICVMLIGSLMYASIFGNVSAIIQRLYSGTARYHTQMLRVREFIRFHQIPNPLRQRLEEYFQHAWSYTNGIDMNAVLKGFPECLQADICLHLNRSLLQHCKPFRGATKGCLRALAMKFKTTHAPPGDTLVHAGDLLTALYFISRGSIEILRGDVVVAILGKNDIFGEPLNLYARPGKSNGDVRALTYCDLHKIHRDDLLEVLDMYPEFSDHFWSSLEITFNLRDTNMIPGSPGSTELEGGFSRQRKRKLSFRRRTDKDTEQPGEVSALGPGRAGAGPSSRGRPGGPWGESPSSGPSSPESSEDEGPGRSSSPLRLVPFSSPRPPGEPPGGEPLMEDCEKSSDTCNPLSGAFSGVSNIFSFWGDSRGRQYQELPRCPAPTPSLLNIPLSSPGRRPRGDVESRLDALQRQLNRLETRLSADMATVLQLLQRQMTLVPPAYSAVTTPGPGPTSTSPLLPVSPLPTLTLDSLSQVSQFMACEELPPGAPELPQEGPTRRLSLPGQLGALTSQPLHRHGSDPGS

[20] = target: T3, Sodium channel protein type 9 subunit alpha (Homo sapiens, UniProt Q15858); assay: Inhibition of human Nav1.7 expressed in HEK293 cells by IonWorks Quattro assay
T3 sequence (Q15858 whole entry): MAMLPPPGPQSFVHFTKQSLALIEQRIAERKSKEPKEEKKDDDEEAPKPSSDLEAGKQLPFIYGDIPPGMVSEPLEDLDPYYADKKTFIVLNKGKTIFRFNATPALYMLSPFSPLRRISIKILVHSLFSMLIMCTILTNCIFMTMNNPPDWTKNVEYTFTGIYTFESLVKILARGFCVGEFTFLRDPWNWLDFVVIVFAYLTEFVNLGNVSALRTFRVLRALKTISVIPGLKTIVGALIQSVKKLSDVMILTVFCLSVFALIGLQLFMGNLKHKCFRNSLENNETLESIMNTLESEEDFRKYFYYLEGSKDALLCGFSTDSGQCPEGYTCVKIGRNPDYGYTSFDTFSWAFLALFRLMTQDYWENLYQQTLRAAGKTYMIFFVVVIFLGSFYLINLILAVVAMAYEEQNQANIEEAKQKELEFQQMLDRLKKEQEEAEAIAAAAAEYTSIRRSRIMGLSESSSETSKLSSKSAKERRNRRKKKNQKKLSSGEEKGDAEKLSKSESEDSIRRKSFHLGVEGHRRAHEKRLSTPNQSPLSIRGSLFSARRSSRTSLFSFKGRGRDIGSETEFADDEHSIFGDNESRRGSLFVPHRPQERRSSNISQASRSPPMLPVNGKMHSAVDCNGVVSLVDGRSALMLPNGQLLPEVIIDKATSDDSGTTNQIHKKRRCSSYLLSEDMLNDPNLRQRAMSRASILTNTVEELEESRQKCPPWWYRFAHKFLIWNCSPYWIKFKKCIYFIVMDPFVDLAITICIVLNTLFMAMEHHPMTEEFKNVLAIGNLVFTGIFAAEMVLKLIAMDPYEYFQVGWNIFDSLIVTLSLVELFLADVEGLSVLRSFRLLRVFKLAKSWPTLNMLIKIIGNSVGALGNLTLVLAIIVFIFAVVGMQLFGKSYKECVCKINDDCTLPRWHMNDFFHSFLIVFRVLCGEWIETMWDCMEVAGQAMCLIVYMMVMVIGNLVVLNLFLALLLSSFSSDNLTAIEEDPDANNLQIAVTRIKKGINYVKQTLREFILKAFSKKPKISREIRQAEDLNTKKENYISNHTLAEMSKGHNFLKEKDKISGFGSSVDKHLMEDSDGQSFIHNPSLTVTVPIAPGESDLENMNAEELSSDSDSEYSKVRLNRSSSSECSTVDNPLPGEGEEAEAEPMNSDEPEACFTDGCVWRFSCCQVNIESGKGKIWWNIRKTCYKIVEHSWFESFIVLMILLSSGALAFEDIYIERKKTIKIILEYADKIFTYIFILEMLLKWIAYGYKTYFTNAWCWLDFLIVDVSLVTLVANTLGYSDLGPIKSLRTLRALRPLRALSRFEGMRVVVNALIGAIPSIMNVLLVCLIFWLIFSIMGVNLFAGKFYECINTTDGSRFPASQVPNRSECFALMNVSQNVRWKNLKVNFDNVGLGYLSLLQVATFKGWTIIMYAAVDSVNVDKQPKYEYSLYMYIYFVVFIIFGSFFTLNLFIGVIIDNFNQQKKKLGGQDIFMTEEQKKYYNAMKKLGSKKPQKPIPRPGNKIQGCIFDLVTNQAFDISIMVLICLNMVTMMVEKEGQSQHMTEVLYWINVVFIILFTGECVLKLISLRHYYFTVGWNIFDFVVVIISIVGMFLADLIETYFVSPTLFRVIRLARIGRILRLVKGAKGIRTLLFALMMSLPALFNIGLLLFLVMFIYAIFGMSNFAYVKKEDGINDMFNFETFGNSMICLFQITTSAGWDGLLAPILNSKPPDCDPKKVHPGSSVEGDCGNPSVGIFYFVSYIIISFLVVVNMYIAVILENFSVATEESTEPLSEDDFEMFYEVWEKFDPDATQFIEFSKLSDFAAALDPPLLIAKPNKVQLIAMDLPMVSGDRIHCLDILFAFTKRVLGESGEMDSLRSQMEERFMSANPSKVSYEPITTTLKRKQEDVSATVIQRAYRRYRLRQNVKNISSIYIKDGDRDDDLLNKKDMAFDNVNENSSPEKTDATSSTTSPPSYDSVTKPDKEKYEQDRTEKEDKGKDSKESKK

[21] = system: Rattus norvegicus; assay: Antallodynic effect in Sprague-Dawley rat tibial nerve transection-induced mechanical allodynia model assessed as 50% shift in paw withdrawal threshold in ipsilateral paw at 10 mg/kg, single dose after 1.5 hrs (reference value: 1.7 +/- 0.2 g); assay type: functional
Method in brief: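 Rat tibial nerve transection neuropathic pain model; mechanical allodynia read as 50% paw withdrawal threshold (g) of the ipsilateral hindpaw. The threshold is taken at baseline and again 1.5 h after a single dose. Data are given as mean ± SEM, with significance set at P < 0.05.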

[22] = Solubility of the compound at pH 7.2; assay type: physicochemical; conditions: buffer
[23] = Half life in rat at 1 mg/kg, iv; assay type: ADME, organism-based; conditions: in vivo
[24] = Tmax in rat at 2 mg/kg, po; assay type: ADME, organism-based; conditions: in vivo
[25] = Plasma clearance in rat at 1 mg/kg, iv; assay type: ADME, organism-based
[26] = Plasma clearance in rat at 2 mg/kg, po; assay type: ADME, organism-based
[27] = Volume of distribution in rat at 1 mg/kg, iv; assay type: ADME, organism-based; conditions: in vivo
[28] = Oral bioavailability in rat at 2 mg/kg; assay type: ADME, organism-based; conditions: in vivo
[29] = system: Rattus norvegicus; assay: Antallodynic effect in Sprague-Dawley rat tibial nerve transection-induced mechanical allodynia model assessed as 50% shift in paw withdrawal threshold in ipsilateral paw at 40 mg/kg, single dose after 1.5 hrs (reference value: 1.7 +/- 0.3 g); assay type: functional
Method in brief: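 Tibial nerve transection neuropathic pain model in rat; single dose of 40 mg/kg; 50% paw withdrawal threshold of ipsilateral hindpaw measured 1.5 h post-dose against pre-dose baseline; pregabalin 10 mg/kg as comparator; mean ± SEM, P < 0.05 significance.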

[30] = Unbound plasma concentration in Sprague-Dawley rat at 40 mg/kg single dose; assay type: ADME, organism-based
[31] = system: Rattus norvegicus; assay: Toxicity in Sprague-Dawley rat assessed as effect on vertical or horizontal movement at 250 mg/kg, po single dose; assay type: organism-based; conditions: in vivo
Method in brief: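 Rats given a single oral dose of 250 mg/kg; horizontal and vertical locomotor movements compared with vehicle-treated controls.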

[32] = Half life in rat at 3 mg/kg, po; assay type: ADME, organism-based; conditions: in vivo
[33] = Tmax in rat at 3 mg/kg, po; assay type: ADME, organism-based; conditions: in vivo
[34] = Plasma clearance in rat at 3 mg/kg, po; assay type: ADME, organism-based
[35] = Half life in dog at 0.1 mg/kg, iv; assay type: ADME, organism-based, Canis lupus familiaris; conditions: in vivo
[36] = Tmax in dog at 0.25 mg/kg, po; assay type: ADME, organism-based, Canis lupus familiaris; conditions: in vivo
[37] = Plasma clearance in dog at 0.1 mg/kg, iv; assay type: ADME, organism-based, Canis lupus familiaris
[38] = Plasma clearance in dog at 0.25 mg/kg, po; assay type: ADME, organism-based, Canis lupus familiaris
[39] = Volume of distribution in dog at 0.1 mg/kg, iv; assay type: ADME, organism-based, Canis lupus familiaris; conditions: in vivo
[40] = Oral bioavailability in dog at 0.25 mg/kg; assay type: ADME, organism-based, Canis lupus familiaris; conditions: in vivo
[41] = target: T2, Sodium channel protein type 2 subunit alpha; assay: Inhibition of human Nav1.2 expressed in SHSY5Y cells by IonWorks Quattro selectivity assay; assay type: cell-based, SH-SY5Y
[42] = target: Sodium channel protein type 3 subunit alpha (Homo sapiens, UniProt Q9NY46); assay: Inhibition of human Nav1.3 expressed in SHSY5Y cells by IonWorks Quattro selectivity assay; assay type: cell-based, SH-SY5Y
[43] = target: T3, Sodium channel protein type 9 subunit alpha; assay: Inhibition of human Nav1.7 expressed in SHSY5Y cells by FRET assay; assay type: cell-based, SH-SY5Y

T1 sequence (Q9Y5Y9 whole entry): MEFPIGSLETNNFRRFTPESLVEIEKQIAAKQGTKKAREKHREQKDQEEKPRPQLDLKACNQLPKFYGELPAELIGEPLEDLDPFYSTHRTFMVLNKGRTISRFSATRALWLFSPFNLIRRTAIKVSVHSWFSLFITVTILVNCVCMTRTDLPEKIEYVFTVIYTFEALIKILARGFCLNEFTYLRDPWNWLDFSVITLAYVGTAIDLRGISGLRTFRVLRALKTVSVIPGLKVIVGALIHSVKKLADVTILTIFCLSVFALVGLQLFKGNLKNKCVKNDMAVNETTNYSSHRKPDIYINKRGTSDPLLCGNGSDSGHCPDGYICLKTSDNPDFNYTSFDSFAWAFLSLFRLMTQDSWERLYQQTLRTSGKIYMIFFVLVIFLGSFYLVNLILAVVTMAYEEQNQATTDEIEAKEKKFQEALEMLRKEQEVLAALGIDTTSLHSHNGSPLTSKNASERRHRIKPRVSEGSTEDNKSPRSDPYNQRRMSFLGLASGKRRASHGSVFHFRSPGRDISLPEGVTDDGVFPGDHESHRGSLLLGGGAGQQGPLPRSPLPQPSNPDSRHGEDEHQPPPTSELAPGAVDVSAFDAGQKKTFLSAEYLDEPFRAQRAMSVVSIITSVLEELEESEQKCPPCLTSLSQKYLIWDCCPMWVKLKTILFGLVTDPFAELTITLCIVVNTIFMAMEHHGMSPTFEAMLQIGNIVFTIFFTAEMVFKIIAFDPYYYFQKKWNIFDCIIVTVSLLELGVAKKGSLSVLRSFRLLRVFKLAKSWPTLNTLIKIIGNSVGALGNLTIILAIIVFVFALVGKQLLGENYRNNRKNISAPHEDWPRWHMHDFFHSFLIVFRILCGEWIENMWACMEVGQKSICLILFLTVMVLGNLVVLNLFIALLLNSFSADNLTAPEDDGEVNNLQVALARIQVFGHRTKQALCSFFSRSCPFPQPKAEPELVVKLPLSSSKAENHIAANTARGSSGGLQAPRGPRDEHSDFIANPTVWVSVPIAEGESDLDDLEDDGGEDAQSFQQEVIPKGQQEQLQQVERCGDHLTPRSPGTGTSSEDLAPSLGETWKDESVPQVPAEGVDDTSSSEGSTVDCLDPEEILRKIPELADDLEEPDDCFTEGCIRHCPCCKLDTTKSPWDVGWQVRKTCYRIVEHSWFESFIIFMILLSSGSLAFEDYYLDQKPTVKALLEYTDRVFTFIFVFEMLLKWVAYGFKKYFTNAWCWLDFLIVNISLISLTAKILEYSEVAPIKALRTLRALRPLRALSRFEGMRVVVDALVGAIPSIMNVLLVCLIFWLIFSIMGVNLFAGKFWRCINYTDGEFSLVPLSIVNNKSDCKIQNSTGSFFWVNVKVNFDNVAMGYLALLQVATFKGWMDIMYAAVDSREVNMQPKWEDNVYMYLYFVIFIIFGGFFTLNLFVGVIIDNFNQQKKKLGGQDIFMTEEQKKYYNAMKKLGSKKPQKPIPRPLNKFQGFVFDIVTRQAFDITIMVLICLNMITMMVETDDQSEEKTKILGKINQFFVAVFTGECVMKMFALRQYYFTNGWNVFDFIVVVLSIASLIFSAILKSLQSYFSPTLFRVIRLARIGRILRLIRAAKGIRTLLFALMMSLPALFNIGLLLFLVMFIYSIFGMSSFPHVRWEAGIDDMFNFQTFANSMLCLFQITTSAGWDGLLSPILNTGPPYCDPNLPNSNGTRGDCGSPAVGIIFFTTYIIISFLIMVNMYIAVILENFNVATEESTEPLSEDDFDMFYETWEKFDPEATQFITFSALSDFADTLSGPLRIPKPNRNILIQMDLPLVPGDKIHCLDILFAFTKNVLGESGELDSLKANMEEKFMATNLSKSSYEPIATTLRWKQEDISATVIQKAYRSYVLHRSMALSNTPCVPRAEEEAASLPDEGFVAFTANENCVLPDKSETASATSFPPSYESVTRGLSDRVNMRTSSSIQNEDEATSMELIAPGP

CNC(=O)c1cnc(N)c(-c2cc(Cl)cc(Cl)c2Cl)c1
IC50 [1]: 24 µM
IC50 [2]: 6.9 µM

CNC(=O)c1ccc(-c2cc(Cl)cc(Cl)c2Cl)c(N)n1
IC50 [1]: 2.6 µM
IC50 [2]: 14 µM
half-life [3]: 4 h
half-life [4]: 4.6 h
Tmax [5]: 1 h
clearance [6]: 11.7 mL/min/kg
CL/F [7]: 13.3 mL/min/kg
Vd [8]: 3 L/kg
bioavailability [9]: 91%
IC50 [10]: 0.19 µM
IC50 [11]: 13 µM
IC50 [12]: 12.8 µM
IC50 [13]: 9 µM
microsomal CLint [14]: < 9 µL/min/mg
microsomal CLint [15]: 7.1 µL/min/mg
IC50 [16]: 0.44 µM
IC50 [17]: 0.31 µM
Activity [18]: Active
IC50 [19]: 30 µM
IC50 [20]: 19 µM

CC(C)C[C@H](CN)CC(=O)O [PREGABALIN]
Activity [21]: 5.8 g

Cc1nocc1C(=O)Nc1ccc(-c2cc(Cl)cc(Cl)c2Cl)c(N)n1
solubility [22]: < 0.1 µg/mL

CNC(=O)c1ccc(-c2ccccc2Cl)c(N)n1
IC50 [1]: > 32 µM

CNC(=O)c1ccc(-c2ccc(Cl)cc2)c(N)n1
IC50 [1]: > 32 µM

Cn1nccc1C(=O)Nc1ccc(-c2ccccc2Cl)c(N)n1
IC50 [1]: 4.9 µM

COc1ccc(Cl)cc1-c1ccc(NC(=O)c2ccnn2C)nc1N
IC50 [1]: 7.4 µM

Cn1nccc1C(=O)Nc1ccc(-c2cc(Cl)cc(Cl)c2Cl)c(N)n1
IC50 [1]: 0.75 µM
solubility [22]: < 0.1 µg/mL

CNC(=O)c1ccc(-c2cc(Cl)cc(Cl)c2)c(N)n1
IC50 [1]: > 32 µM

COc1ccc(Cl)c(-c2ccc(NC(=O)c3ccnn3C)nc2N)c1 [PF-04531083]
IC50 [1]: 0.7 µM
half-life [23]: 3.9 h
Tmax [24]: 1.3 h
clearance [25]: 6.7 mL/min/kg
CL/F [26]: 11.4 mL/min/kg
Vd [27]: 2.25 L/kg
bioavailability [28]: 59%
IC50 [10]: 0.19 µM
IC50 [11]: 37 µM
IC50 [13]: 37 µM
IC50 [16]: 0.54 µM
IC50 [17]: 0.2 µM
Activity [29]: 7.3 g
fraction unbound [30]: 0.2
Activity [31]: Non-toxic
IC50 [20]: 36 µM

Nc1nnc(-c2cccc(Cl)c2Cl)c(N)n1 [LAMOTRIGINE]
IC50 [1]: 98 µM
IC50 [2]: 17 µM

Cn1nccc1C(=O)Nc1ccc(-c2ccccc2OC(F)(F)F)c(N)n1
IC50 [1]: 2.4 µM

Cn1nccc1C(=O)Nc1ccc(-c2cc(Cl)ccc2Cl)c(N)n1
IC50 [1]: 0.92 µM

CNC(=O)c1ccc(-c2cccc(Cl)c2)c(N)n1
IC50 [1]: > 32 µM

CC(=O)Nc1ccc(-c2cc(Cl)cc(Cl)c2Cl)c(N)n1
IC50 [1]: 0.16 µM
IC50 [2]: 3.5 µM
half-life [32]: 4.1 h
Tmax [33]: 0.75 h
CL/F [34]: 204 mL/min/kg
microsomal CLint [14]: 29 µL/min/mg
microsomal CLint [15]: 41 µL/min/mg

Cn1nccc1C(=O)Nc1ccc(-c2ccc(F)cc2Cl)c(N)n1
IC50 [1]: > 31 µM

Cc1nocc1C(=O)Nc1ccc(-c2ccccc2OC(F)(F)F)c(N)n1
IC50 [1]: 0.53 µM
half-life [35]: 9.7 h
Tmax [36]: 3.5 h
clearance [37]: 6.2 mL/min/kg
CL/F [38]: 10 mL/min/kg
Vd [39]: 5.3 L/kg
bioavailability [40]: 63%
IC50 [10]: 0.26 µM
IC50 [41]: 10 µM
IC50 [42]: 10 µM
IC50 [43]: 10 µM
IC50 [16]: 0.33 µM
Activity [29]: Active
IC50 [19]: > 30 µM

COc1ccc(Cl)c(-c2ccc(NC(=O)c3conc3C)nc2N)c1
IC50 [1]: 0.5 µM

COc1ccc(Cl)c(-c2ccc(NC(=O)C(C)C)nc2N)c1
IC50 [1]: 4 µM

CNC(=O)c1ccc(-c2cc(Cl)ccc2Cl)c(N)n1
IC50 [1]: 12 µM
